From PubChem BioAssay
Active and inactive are the calls of the source.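 Rule for the calls, unless noted: active = visually confirmed hit in the image check and inhibition above 20%; inconclusive = visually confirmed hit but inhibition not above 20%; inactive = no visual hit in the image check.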

Assays:
[1] = inhibitors of TNFa-induced NFkB p65 translocation, primary screen, imaging, HUVEC, MLSMR starter and 10KST1 sets (AID 438;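 active = inhibition above 20% together with a positive visual image hit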;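 note: compound added about 3h40 before a 20 min TNFalpha stimulation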;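 for inhibition: signal is the nuclear over cytoplasmic p65 intensity ratio per well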); conditions: HUVEC TNFa-induced p65 nuclear translocation; cell count: measured here: nuclei count (cytotoxicity indicator), at 2.08 µM; inhibition: at 2 µM, stronger effect = higher value, 0% TNFa-plus-vehicle, 100% no-TNFa wells
[2] = inhibitors of E-selectin induction by TNFa, primary screen, imaging, HUVEC, immunofluorescence, MLSMR starter and 10KST1 sets (AID 487); conditions: HUVEC TNFalpha-induced E-selectin immunofluorescence imaging, at 2 µM; inhibition: stronger effect = higher value; nuclei count: measured here: cell number, toxicity;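 for inhibition: signal is fraction of cell area covered by stained E-selectin grains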;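 for nuclei count: 100% = median nuclei count of all wells on the same plate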
[3] = DUSP6 inhibitors restoring Erk phosphorylation by chemical complementation, primary imaging in DUSP6-transfected HeLa (AID 609;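 active = compounds giving at least 50% inhibition in the cell-based MKP-3 phosphatase rescue imaging test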;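 for inhibition: phospho-Erk level distribution per well compared with pooled transfected vehicle control wells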); conditions: HeLa MKP-3 transfected, phospho-Erk imaging KS statistic, at 10 µM, cells stimulated with TPA for 15 min
[4] = molecular target: Dual specificity protein phosphatase 6 (Homo sapiens) (UniProt Q16828); assay: as above; conditions: HeLa MKP-3 transfected, phospho-Erk imaging KS statistic; at 10 µM; stronger effect = higher value; cells stimulated with TPA for 15 min
[5] = molecular target: Voltage-gated potassium channel subunit beta-2 (Rattus norvegicus) (UniProt P62483); assay: KvBeta enzyme negative modulators, primary screen, biochemical, NADPH fluorescence (AID 622;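 active = fluorescence slope higher than the sample average by over 3 SD, cut at about -0.22 in these data, passing the limit was not always enough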;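 note: slope of raw intensity against log time taken from 70 to 1610 s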); conditions: recombinant KvBeta, 4-cyanobenzaldehyde reduction, at 10 µM, stronger effect = higher value
[6] = molecular target: Voltage-gated potassium channel subunit beta-2 (Rattus norvegicus) (UniProt P62483); assay: KvBeta positive modulators, primary screen, biochemical, NADPH fluorescence (AID 623;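 active = NADPH fluorescence slope more negative than the mean of all samples by about 3 SD, 99.7% confidence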;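 note: fluorescence intensity change per second fitted from 20 to 320 s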); conditions: Recombinant KvBeta, NADPH fluorescence decrease slope, 10 min; at 10 µM; stronger effect = lower value
[7] = molecular target: Muscarinic acetylcholine receptor M4 (Homo sapiens) (UniProt P08173); assay: compounds altering M4/GIRK thallium flux, either direction, primary screen, M4 allosteric agonist project, cell-based, HEK293 M4/GIRK, BTC-AM (AID 625;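 active = fluorescence slope after compound addition differing from the mean of all tested samples at 99.7% confidence, mostly higher but some lower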;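 note: thallium influx through GIRK channels coupled to M4 in HEK293 cells with BTC-AM dye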); conditions: at 10 µM, actives lie on both sides
Procedure, shortened: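 Material – HEK293 cells with M4 receptor and GIRK channels · Buffer or medium – pH 7.3 thallium assay buffer · Doses – one dose, 10 µM final · Timing – cells overnight at 37 °C, BTC-AM loading 1 h, reads 2 min total · Measured by – kinetic fluorescence with BTC-AM dye · Controls – carbachol and DMSO controls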

[8] = inhibitors of larval lipid processing in zebrafish, primary screen, whole organism, PED6 fluorescence, gall bladder and intestine (AID 686;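 active = a full or partial loss of lipid-probe fluorescence in the fish gall bladder, intestine or both, judged by eye; inactive = no fluorescence loss, or compound toxic to the fish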;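 note: larvae 5 to 7 days old with five fish per well; signal comes from phospholipase A2 cleavage of quenched PED6 carried via bile; overnight exposure to compound and PED6 before scoring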); conditions: Zebrafish larvae PED6 lipid processing, fluorescence scoring; screened at 20 µM (by protocol)
Procedure, shortened: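 system = live zebrafish larvae aged 5-7 days, whole organism | probe or stimulus = ingested quenched lipid PED6 at 100 nM | doses = 20 µM single dose | timing = overnight exposure | detection = fluorescence microscopy with visual scoring of gall bladder and intestine | read-out = visual per-well fluorescence inhibition score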

[9] = inhibitors of Chlamydomonas gravitaxis, primary screen, whole organism, Chlamydomonas reinhardtii, WT vs cilia-less mutant, absorbance, 96-well (AID 463189;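 active = inhibition at or above 50% relative to wild type and mutant plate controls; inactive = inhibition below 50%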;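 note: 0% = wild type cc124 cells in DMSO and 100% = ciliumless bld1 mutant cells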); conditions: OD600 absorbance, 2 days, at 10 µM, stronger effect = higher value
[10] = measured here: cell density z-score
[11] = measured here: nuclear c-Myc green intensity z-score
[12] = measured here: nuclear pErk red intensity z-score, stronger effect = higher value

Sequence of Dual specificity protein phosphatase 6 (Homo sapiens) (Q16828 whole entry, looked up): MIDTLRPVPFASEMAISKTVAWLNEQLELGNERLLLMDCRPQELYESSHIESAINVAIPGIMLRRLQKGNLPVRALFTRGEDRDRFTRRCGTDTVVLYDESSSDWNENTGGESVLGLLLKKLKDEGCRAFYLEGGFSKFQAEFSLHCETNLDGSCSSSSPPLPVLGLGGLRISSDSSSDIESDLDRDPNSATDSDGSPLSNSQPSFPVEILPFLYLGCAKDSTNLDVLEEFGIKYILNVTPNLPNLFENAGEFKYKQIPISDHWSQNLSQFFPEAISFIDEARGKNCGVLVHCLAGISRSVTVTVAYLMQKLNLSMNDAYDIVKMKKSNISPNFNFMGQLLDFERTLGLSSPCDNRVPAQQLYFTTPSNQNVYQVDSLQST
Sequence of Muscarinic acetylcholine receptor M4 (Homo sapiens) (P08173 whole entry, looked up): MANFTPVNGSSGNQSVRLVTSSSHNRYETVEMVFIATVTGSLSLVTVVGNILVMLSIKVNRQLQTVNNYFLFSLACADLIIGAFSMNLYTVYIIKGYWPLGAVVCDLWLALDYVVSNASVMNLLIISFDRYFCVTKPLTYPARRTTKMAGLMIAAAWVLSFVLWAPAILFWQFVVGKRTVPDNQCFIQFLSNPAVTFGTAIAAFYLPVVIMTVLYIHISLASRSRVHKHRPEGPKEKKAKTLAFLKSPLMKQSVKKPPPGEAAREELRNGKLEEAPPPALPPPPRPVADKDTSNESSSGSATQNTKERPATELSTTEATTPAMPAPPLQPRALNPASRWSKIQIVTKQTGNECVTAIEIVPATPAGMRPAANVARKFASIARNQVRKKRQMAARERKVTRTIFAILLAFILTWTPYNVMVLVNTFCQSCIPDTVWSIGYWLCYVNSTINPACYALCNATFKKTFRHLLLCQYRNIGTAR
Sequence of Voltage-gated potassium channel subunit beta-2 (Rattus norvegicus) (P62483 whole entry, looked up): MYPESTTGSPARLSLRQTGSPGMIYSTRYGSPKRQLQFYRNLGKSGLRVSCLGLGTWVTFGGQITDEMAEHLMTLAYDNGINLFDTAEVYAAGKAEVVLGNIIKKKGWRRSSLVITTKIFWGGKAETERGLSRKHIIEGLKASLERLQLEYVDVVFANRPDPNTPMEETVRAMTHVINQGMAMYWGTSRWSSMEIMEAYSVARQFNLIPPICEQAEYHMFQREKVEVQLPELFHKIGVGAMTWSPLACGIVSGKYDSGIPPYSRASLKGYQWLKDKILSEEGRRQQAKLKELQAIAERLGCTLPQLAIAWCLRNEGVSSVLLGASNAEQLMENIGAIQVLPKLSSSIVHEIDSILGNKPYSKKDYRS

Compound | cell count [1] | inhibition [1] | inhibition [2] | nuclei count [2] [%] | z-score [3, 10] | z-score [3, 11] | z-score [3, 12] | inhibition [4] | fluorescence slope [5] | NADPH fluorescence slope [6] | fluorescence slope [7] | outcome [8] | inhibition [9]
Cn1c(=O)c2c(nc(NCc3ccc4c(c3)OCO4)n2Cc2ccccc2Cl)n(C)c1=O | 634 | -6% (inactive) | -29.1% (inactive) | 104 | 0.0435 | 2.04 | 0.82 | -2.09% (inactive) | -0.41 (inactive) | -9.6e-06 (inactive) | 0.00449 (inactive) | inactive | -8.68% (inactive)
CCOC(=O)C(C)c1nc2ccccc2[nH]c1=O (centres undefined) | 579 | -6.6% (inactive) | -30.5% (inactive) | 164 | -0.098 | 0.564 | 0.462 | 1.9e-07% (inactive) | -0.397 (inactive) | -6.3e-05 (inactive) | 0.00575 (inactive) | inactive | 12.9% (inactive)
COC(=O)C(NC(=O)c1ccccc1)(Nc1nccs1)C(F)(F)F (centres undefined) | 677 | -5.5% (inactive) | -7.4% (inactive) | 159 | 1.36 | -0.846 | 0.224 | 22.1% (inactive) | -0.474 (inactive) | -2.6e-05 (inactive) | 0.00463 (inactive) | inactive | -5.27% (inactive)
C=CCc1cccc(CNc2nc3ccccc3n2C(C)C)c1O | 653 | 4.4% (inactive) | 17.8% (inactive) | 145 | -1.18 | 1.98 | 1.18 | -3.95% (inactive) | -0.502 (inactive) | -9.2e-05 (inactive) | 0.00595 (inactive) | inactive | 2.16% (inactive)
c1ccc(-n2ncc3c(NCC4CCCO4)ncnc32)cc1 (centres undefined) | 597 | -4% (inactive) | -84.5% (inactive) | 113 | -2.6 | -0.155 | 1.07 | 1.42% (inactive) | -0.389 (inactive) | -9.3e-05 (inactive) | 0.00807 (inactive) | inactive | -15.2% (inactive)
Cc1cc(=O)oc2ccc(OCC(=O)N3CCc4ccccc43)cc12 | 630 | -1.2% (inactive) | -32.9% (inactive) | 180 | -1.93 | 0.803 | 1.57 | -2.29% (inactive) | -0.478 (inactive) | -7.1e-05 (inactive) | 0.00705 (inactive) | inactive | 1.65% (inactive)
N#Cc1c(NCCN)nc(NCc2ccccc2)c2c1CCN(Cc1ccccc1)C2 | 566 | 3% (inactive) | -151% (inactive) | 145 | 0.625 | -0.717 | 1.05 | 3.42% (inactive) | -0.466 (inactive) | -8.7e-06 (inactive) | 0.00448 (inactive) | active; weak signal in gallbladder and intestine | 15.7% (inactive)
Cc1csc(SCCn2c(Br)nc3c2c(=O)[nH]c(=O)n3C)n1 | 541 | -22.3% (inactive) | -35.3% (inactive) | 180 | 0.452 | 0.745 | 0.738 | -12.6% (inactive) | -0.409 (inactive) | -4.5e-05 (inactive) | 0.00514 (inactive) | inactive | 31.8% (inactive)
COc1cc(N2CCCC2)c(OC)cc1/C=c1/sc2nc3ccccc3n2c1=O | 499 | -8.5% (inactive) | -137% (inactive) | 155 | -1.29 | 0.0669 | -0.774 | 39.3% (inactive) | -0.438 (inactive) | -3.3e-05 (inactive) | 0.00712 (inactive) | inactive | 3.75% (inactive)
COc1ccc(CC(=O)OCN2C(=O)c3ccccc3C2=O)cc1 | 518 | -10.2% (inactive) | -70.2% (inactive) | 138 | 0.489 | -1.2 | -0.603 | 11.9% (inactive) | -0.359 (inactive) | -1.7e-05 (inactive) | 0.00563 (inactive) | inactive | 20.5% (inactive)
CC(=O)C1=C(O)C(=O)N(c2ccc(Br)cn2)C1c1ccccc1F (centres undefined) | 545 | -2.5% (inactive) | -45.7% (inactive) | 131 | 1.35 | -1.7 | -1.31 | 3.97% (inactive) | -0.454 (inactive) | -3.5e-05 (inactive) | 0.00688 (inactive) | inactive | 1.29% (inactive)
CC(NC(=O)NCCCn1ccnc1)(C(F)(F)F)C(F)(F)F | 679 | 2.1% (inactive) | -67.3% (inactive) | 166 | -0.846 | -0.74 | 0.188 | -13.3% (inactive) | -0.438 (inactive) | -5.8e-05 (inactive) | 0.005 (inactive) | inactive | 0.921% (inactive)
Cn1c(NCCCO)nc2c1c(=O)n(Cc1ccccc1F)c(=O)n2C | 691 | -14.5% (inactive) | -160% (inactive) | 167 | -0.594 | -1.48 | 0.588 | 1.9e-07% (inactive) | -0.512 (inactive) | -3.1e-05 (inactive) | 0.00567 (inactive) | inactive | 7.04% (inactive)
